Measured values: ChEMBL document CHEMBL2390927, “Design, synthesis and antimicrobial evaluation of novel benzimidazole type of Fluconazole analogues and their synergistic effects with Chloromycin, Norfloxacin and Fluconazole” (2013)
Converted amounts (≈) assume the structure as drawn.

Experiments:
Staphylococcus aureus [1] = assay: Antibacterial activity against methicillin-resistant Staphylococcus aureus; format: functional
Method in brief: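 Broth microdilution by two-fold serial dilution in 96-well plates following NCCLS. MRSA strain N315. Inoculum adjusted with sterile saline to 1 × 10⁵ CFU. Compounds were made up as DMSO stocks, then diluted in Mueller-Hinton broth. A DMSO plus inoculum well, without drug, was the growth control. Growth was read visually and spectrophotometrically, in triplicate. MIC is the lowest concentration giving complete inhibition of growth.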

Klebsiella pneumoniae = assay: Antibacterial activity against Klebsiella pneumoniae; format: functional
Escherichia coli [2] = assay: Antibacterial activity against Escherichia coli JM109 after 24 hrs by two-fold serial dilution method; format: functional; conditions: JM109, 24 h
Bacillus subtilis [3] = assay: Antibacterial activity against Bacillus subtilis ATCC 21216 after 24 hrs by two-fold serial dilution method; format: functional; conditions: ATCC 21216, 24 h
Method in brief: (§1)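 MIC taken as the lowest concentration giving complete growth inhibition, by standard two-fold serial dilution in 96-well plates following NCCLS. Stocks in DMSO, diluted in Mueller–Hinton broth. Inoculum adjusted with sterile saline to 1 × 10⁵ CFU. DMSO with inoculum and no drug served as solvent control. Growth read visually and spectrophotometrically, in triplicate.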

Micrococcus luteus [4] = assay: Antibacterial activity against Micrococcus luteus ATCC 4698 after 24 hrs by two-fold serial dilution method; format: functional; conditions: ATCC 4698, 24 h; method in brief: as §1
Cyberlindnera jadinii [5] = assay: Antifungal activity against Candida utilis after 24 hrs by two-fold serial dilution method; format: functional; conditions: Williopsis jadinii
Method in brief: (§2)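 Spore suspension in sterile distilled water from one-day-old cultures on Sabouraud agar, final 1–5 × 10³ spore mL⁻¹. Compound stocks diluted in sterile RPMI 1640 as two-fold serial dilutions in microdilution plates. MIC is the lowest concentration completely inhibiting growth. Growth monitored visually and spectrophotometrically, in triplicate.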

Staphylococcus aureus [6] = assay: Antibacterial activity against Staphylococcus aureus ATCC 6538 after 24 hrs by two-fold serial dilution method; format: functional; conditions: ATCC 6538, 24 h
Candida albicans [7] = assay: Antifungal activity against Candida albicans ATCC 76615 after 24 hrs by two-fold serial dilution method; format: functional; conditions: ATCC 76615, 24 h; method in brief: as §2
Salmonella typhi [8] = assay: Antibacterial activity against Bacillus typhi after 24 hrs by two-fold serial dilution method; format: functional, Salmonella enterica subsp. enterica serovar Typhi; conditions: Salmonella enterica
Method in brief: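 Two-fold serial dilution in 96-well plates following NCCLS; compounds dissolved in DMSO as stocks, then diluted in Mueller-Hinton broth; bacterial suspension adjusted with sterile saline to 1 × 10⁵ CFU; MIC taken as lowest concentration completely inhibiting growth, monitored visually and spectrophotometrically; DMSO-plus-inoculum well as solvent control; triplicate.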

Saccharomyces cerevisiae [9] = assay: Antifungal activity against Saccharomyces cerevisiae after 24 hrs by two-fold serial dilution method; format: functional; method in brief: as §2
Aspergillus flavus [10] = assay: Antifungal activity against Aspergillus flavus after 24 hrs by two-fold serial dilution method; format: functional; method in brief: as §2
Candida [11] = assay: Antifungal activity against Candida mycoderma after 24 hrs by two-fold serial dilution method; format: functional; method in brief: as §2
Staphylococcus aureus [12] = assay: Antibacterial activity against methicillin-resistant Staphylococcus aureus N315 after 24 hrs by two-fold serial dilution method; format: functional; conditions: N315, 24 h
Pseudomonas aeruginosa [13] = assay: Antibacterial activity against Pseudomonas aeruginosa ATCC 27853 after 24 hrs by two-fold serial dilution method; format: functional; conditions: ATCC 27853, 24 h; method in brief: as §1
Bacillus [14] = assay: Antibacterial activity against Bacillus proteus ATCC 13315 after 24 hrs by two-fold serial dilution method; format: functional; conditions: ATCC 13315, 24 h; method in brief: as §1
Micrococcus luteus [15] = assay: Potentiation of norfloxacin-induced antibacterial activity against Micrococcus luteus ATCC 4698 at 2 times MIC after 24 hrs by two-fold serial dilution method; format: functional
Cyberlindnera jadinii [16] = assay: Potentiation of fluconazole-induced antifungal activity against Candida utilis at 8 times MIC after 24 hrs by two-fold serial dilution method; format: functional
Micrococcus luteus [17] = assay: Potentiation of chloromycin-induced antibacterial activity against Micrococcus luteus ATCC 4698 at 2 times MIC after 24 hrs by two-fold serial dilution method; format: functional
Salmonella typhi [18] = assay: Potentiation of chloromycin-induced antibacterial activity against Bacillus typhi at 4 times MIC after 24 hrs by two-fold serial dilution method; format: functional, Salmonella enterica subsp. enterica serovar Typhi
Escherichia coli [19] = assay: Potentiation of norfloxacin-induced antibacterial activity against Escherichia coli JM109 at 2 times MIC after 24 hrs by two-fold serial dilution method; format: functional
Salmonella typhi [20] = assay: Potentiation of norfloxacin-induced antibacterial activity against Bacillus typhi at 4 times MIC after 24 hrs by two-fold serial dilution method; format: functional, Salmonella enterica subsp. enterica serovar Typhi
Escherichia coli [21] = assay: Potentiation of chloromycin-induced antibacterial activity against Escherichia coli JM109 at MIC after 24 hrs by two-fold serial dilution method; format: functional
Saccharomyces cerevisiae [22] = assay: Potentiation of fluconazole-induced antifungal activity against Saccharomyces cerevisiae at 4 times MIC after 24 hrs by two-fold serial dilution method; format: functional
Bacillus [23] = assay: Potentiation of chloromycin-induced antibacterial activity against Bacillus proteus ATCC 13315 at 2 times MIC after 24 hrs by two-fold serial dilution method; format: functional
Candida albicans [24] = assay: Potentiation of fluconazole-induced antifungal activity against Candida albicans ATCC 76615 at 4 times MIC after 24 hrs by two-fold serial dilution method; format: functional
Candida [25] = assay: Potentiation of fluconazole-induced antifungal activity against Candida mycoderma at 4 times MIC after 24 hrs by two-fold serial dilution method; format: functional
Bacillus subtilis [26] = assay: Potentiation of chloromycin-induced antibacterial activity against Bacillus subtilis ATCC 21216 at 4 times MIC after 24 hrs by two-fold serial dilution method; format: functional
Pseudomonas aeruginosa [27] = assay: Potentiation of chloromycin-induced antibacterial activity against Pseudomonas aeruginosa ATCC 27853 at 2 times MIC after 24 hrs by two-fold serial dilution method; format: functional
Bacillus subtilis [28] = assay: Potentiation of norfloxacin-induced antibacterial activity against Bacillus subtilis ATCC 21216 at 2 times MIC after 24 hrs by two-fold serial dilution method; format: functional
Pseudomonas aeruginosa [29] = assay: Potentiation of norfloxacin-induced antibacterial activity against Pseudomonas aeruginosa ATCC 27853 at 2 times MIC after 24 hrs by two-fold serial dilution method; format: functional
Bacillus [30] = assay: Potentiation of norfloxacin-induced antibacterial activity against Bacillus proteus ATCC 13315 at 2 times MIC after 24 hrs by two-fold serial dilution method; format: functional
Staphylococcus aureus [31] = assay: Potentiation of chloromycin-induced antibacterial activity against Staphylococcus aureus ATCC 6538 at MIC after 24 hrs by two-fold serial dilution method; format: functional
Aspergillus flavus [32] = assay: Potentiation of fluconazole-induced antifungal activity against Aspergillus flavus at 4 times MIC after 24 hrs by two-fold serial dilution method; format: functional
Staphylococcus aureus [33] = assay: Potentiation of norfloxacin-induced antibacterial activity against Staphylococcus aureus ATCC 6538 at MIC after 24 hrs by two-fold serial dilution method; format: functional

Row | SMILES | MIC (Escherichia coli [2]) [µg/mL] | MIC (Bacillus subtilis [3]) [µg/mL] | MIC (Micrococcus luteus [4]) [µg/mL] | MIC (Cyberlindnera jadinii [5]) [µg/mL] | MIC (Staphylococcus aureus [6]) [µg/mL] | MIC (Candida albicans [7]) [µg/mL] | MIC (Salmonella typhi [8]) [µg/mL] | MIC (Saccharomyces cerevisiae [9]) [µg/mL] | MIC (Aspergillus flavus [10]) [µg/mL] | MIC (Candida [11]) [µg/mL] | MIC (Staphylococcus aureus [12]) [µg/mL] | MIC (Pseudomonas aeruginosa [13]) [µg/mL] | MIC (Bacillus [14]) [µg/mL] | further results
1 | CCCCCCCCCCn1c(CNNC(=O)c2sc(C(=O)NNCc3nc4ccccc4n3CCCCCCCCCC)c(C)c2C)nc2ccccc21 | – | – | – | – | – | – | – | – | – | – | – | – | – | MIC (Staphylococcus aureus [1]): 2 µg/mL (≈ 2.6 µM)
2 | CCCC[C@H](CC(=O)NO)C(=O)N[C@@H](c1nc2ccccc2[nH]1)C(C)C | – | – | – | – | – | – | – | – | – | – | – | – | – | MIC (Klebsiella pneumoniae): 0.5 µg/mL (≈ 1.39 µM)
3 | Fc1ccccc1NCc1nc2ccccc2[nH]1 | 32 (≈ 133 µM) | 32 (≈ 133 µM) | 64 (≈ 265 µM) | 64 (≈ 265 µM) | 16 (≈ 66.3 µM) | 32 (≈ 133 µM) | 64 (≈ 265 µM) | 32 (≈ 133 µM) | 32 (≈ 133 µM) | 32 (≈ 133 µM) | 32 (≈ 133 µM) | 128 (≈ 531 µM) | 64 (≈ 265 µM) | –
4 | Fc1ccc(CN(Cc2nc3ccccc3[nH]2)c2cc(C(F)(F)F)cc(C(F)(F)F)c2)c(F)c1 | 16 (≈ 33 µM) | 16 (≈ 33 µM) | 8 (≈ 16.5 µM) | 32 (≈ 65.9 µM) | 8 (≈ 16.5 µM) | 16 (≈ 33 µM) | 32 (≈ 65.9 µM) | 16 (≈ 33 µM) | 16 (≈ 33 µM) | 32 (≈ 65.9 µM) | 32 (≈ 65.9 µM) | 16 (≈ 33 µM) | 16 (≈ 33 µM) | fractional inhibitory concentration index (FICI) (Micrococcus luteus [15]): 0.375; fractional inhibitory concentration index (FICI) (Cyberlindnera jadinii [16]): 0.5; fractional inhibitory concentration index (FICI) (Micrococcus luteus [17]): 0.5; fractional inhibitory concentration index (FICI) (Salmonella typhi [18]): 0.25; fractional inhibitory concentration index (FICI) (Escherichia coli [19]): 0.375; fractional inhibitory concentration index (FICI) (Salmonella typhi [20]): 0.25; fractional inhibitory concentration index (FICI) (Escherichia coli [21]): 0.25; fractional inhibitory concentration index (FICI) (Saccharomyces cerevisiae [22]): 0.375; fractional inhibitory concentration index (FICI) (Bacillus [23]): 0.25; fractional inhibitory concentration index (FICI) (Candida albicans [24]): 0.25; fractional inhibitory concentration index (FICI) (Candida [25]): 0.25; fractional inhibitory concentration index (FICI) (Bacillus subtilis [26]): 0.375; fractional inhibitory concentration index (FICI) (Pseudomonas aeruginosa [27]): 0.25; fractional inhibitory concentration index (FICI) (Bacillus subtilis [28]): 0.25; fractional inhibitory concentration index (FICI) (Pseudomonas aeruginosa [29]): 0.375; fractional inhibitory concentration index (FICI) (Bacillus [30]): 0.25; fractional inhibitory concentration index (FICI) (Staphylococcus aureus [31]): 0.25; fractional inhibitory concentration index (FICI) (Aspergillus flavus [32]): 0.375; fractional inhibitory concentration index (FICI) (Staphylococcus aureus [33]): 0.25
